Laboratory results from ChEMBL document CHEMBL2331168, “Anticonvulsant evaluation of aminoalkanol derivatives of 2- and 4-methylxanthone” (Bioorg Med Chem, 2013).
Active and inactive are the calls of the source.

What was measured:
Mus musculus [1] = assay: Anticonvulsant activity in albino mouse assessed as protection against subcutaneous pentetrazole-induced seizures at 100 mg/kg, ip after 0.5 hrs; format: functional, organism-based; parameters: dose 100 mg/kg
Summary of the method: (§1)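 Male albino mice (Carworth Farms No. 1) received compound ip in 0.5% methylcellulose, then pentetrazole 85 mg/kg sc in 0.9% NaCl at 0.5 or 4 h. Mice were watched for at least 30 min. Protection meant no threshold seizure, defined as a single clonic spasm lasting at least 5 s. Scored as protected/tested.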

Mus musculus [2] = assay: Anticonvulsant activity in albino mouse assessed as protection against maximal electroshock-induced seizures at 30 mg/kg, ip after 4 hrs; format: functional, organism-based; parameters: dose 30 mg/kg
Summary of the method: (§2)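 Male albino mice (Carworth Farms No. 1) were given the compound ip as a suspension in 0.5% methylcellulose at 3–300 mg/kg. MES testing was at 0.5 and 4 h, sometimes also at 0.25 and 1 h. Current was 60 Hz, 50 mA, 0.2 s via corneal electrodes, with saline eye drops. Protection meant no hindlimb tonic extension, scored as protected/tested.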

Mus musculus [3] = assay: Neurotoxicity in albino mouse assessed as minimal motor impairment at 30 mg/kg, ip after 0.5 hrs by rotorod test; format: toxicity, organism-based; parameters: dose 30 mg/kg, route intraperitoneal; conditions: in vivo
Summary of the method: (§3)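 Male albino mice (Carworth Farms No. 1) were dosed ip with suspensions in 0.5% methylcellulose and put on a 1 in. knurled rod rotating at 6 rpm at set times after dosing. Neurotoxicity meant failure to stay on the rod for at least 1 min in each of three trials. Scored as impaired/tested.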

Mus musculus [4] = assay: Neurotoxicity in albino mouse assessed as minimal motor impairment at 30 mg/kg, ip after 4 hrs by rotorod test; format: toxicity, organism-based; parameters: dose 30 mg/kg, route intraperitoneal; conditions: in vivo; summary of the method: as §3
Mus musculus [5] = assay: Anticonvulsant activity in albino mouse assessed as protection against maximal electroshock-induced seizures at 30 mg/kg, ip after 0.5 hrs; format: functional, organism-based; parameters: dose 30 mg/kg; summary of the method: as §2
Mus musculus [6] = assay: Anticonvulsant activity in albino mouse assessed as protection against maximal electroshock-induced seizures at 100 mg/kg, ip after 0.5 hrs; format: functional, organism-based; parameters: dose 100 mg/kg; summary of the method: as §2
Mus musculus [7] = assay: Anticonvulsant activity in albino mouse assessed as protection against subcutaneous pentetrazole-induced seizures at 100 mg/kg, ip after 4 hrs; format: functional, organism-based; parameters: dose 100 mg/kg; summary of the method: as §1
Mus musculus [8] = assay: Anticonvulsant activity in albino mouse assessed as protection against subcutaneous pentetrazole-induced seizures at 30 mg/kg, ip after 4 hrs; format: functional, organism-based; parameters: dose 30 mg/kg; summary of the method: as §1
Mus musculus [9] = assay: Neurotoxicity in albino mouse assessed as minimal motor impairment at 100 mg/kg, ip after 0.5 hrs by rotorod test; format: toxicity, organism-based; parameters: dose 100 mg/kg, route intraperitoneal; conditions: in vivo; summary of the method: as §3
Mus musculus [10] = assay: Neurotoxicity in albino mouse assessed as minimal motor impairment at 300 mg/kg, ip after 0.5 hrs by rotorod test; format: toxicity, organism-based; parameters: dose 300 mg/kg, route intraperitoneal; conditions: in vivo; summary of the method: as §3
Mus musculus [11] = assay: Anticonvulsant activity in albino mouse assessed as protection against subcutaneous pentetrazole-induced seizures at 30 mg/kg, ip after 0.5 hrs; format: functional, organism-based; parameters: dose 30 mg/kg; summary of the method: as §1
Rattus norvegicus [12] = assay: Neurotoxicity in Sprague-Dawley rat assessed as minimal motor impairment at 30 mg/kg, po after 1 hr by rotorod test; conditions: in vivo
Rattus norvegicus [13] = assay: Neurotoxicity in Sprague-Dawley rat assessed as minimal motor impairment at 30 mg/kg, po after 4 hrs by rotorod test; conditions: in vivo
Rattus norvegicus [14] = assay: Anticonvulsant activity in Sprague-Dawley rat assessed as protection against maximal electroshock-induced seizures at 30 mg/kg, po after 0.25 hrs; format: functional, organism-based; parameters: dose 30 mg/kg
Summary of the method: (§4)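 Male Sprague-Dawley rats dosed orally at 30 mg/kg and tested at 0.25, 0.5, 1, 2 and 4 h. Seizures were induced by 60 Hz alternating current at 150 mA for 0.2 s through corneal electrodes, after a drop of 0.9% NaCl in each eye. Protection meant abolition of hindlimb tonic extension. Reported as protected/tested, usually 4 rats per time point.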

Mus musculus [15] = assay: Anticonvulsant activity in albino mouse assessed as protection against maximal electroshock-induced seizures at 300 mg/kg, ip after 4 hrs; format: functional, organism-based; parameters: dose 300 mg/kg; summary of the method: as §2
Rattus norvegicus [16] = assay: Neurotoxicity in Sprague-Dawley rat assessed as minimal motor impairment at 30 mg/kg, po after 0.5 hrs by rotorod test; conditions: in vivo
Rattus norvegicus [17] = assay: Neurotoxicity in Sprague-Dawley rat assessed as minimal motor impairment at 30 mg/kg, po after 0.25 hrs by rotorod test; conditions: in vivo
Mus musculus [18] = assay: Anticonvulsant activity in albino mouse assessed as protection against subcutaneous pentetrazole-induced seizures at 300 mg/kg, ip after 4 hrs; format: functional, organism-based; parameters: dose 300 mg/kg; summary of the method: as §1
Rattus norvegicus [19] = assay: Neurotoxicity in Sprague-Dawley rat assessed as minimal motor impairment at 30 mg/kg, po after 2 hrs by rotorod test; conditions: in vivo
Mus musculus [20] = assay: Anticonvulsant activity in albino mouse assessed as protection against subcutaneous pentetrazole-induced seizures at 300 mg/kg, ip after 0.5 hrs; format: functional, organism-based; parameters: dose 300 mg/kg; summary of the method: as §1
Mus musculus [21] = assay: Anticonvulsant activity in albino mouse assessed as protection against maximal electroshock-induced seizures at 300 mg/kg, ip after 0.5 hrs; format: functional, organism-based; parameters: dose 300 mg/kg; summary of the method: as §2
Rattus norvegicus [22] = assay: Anticonvulsant activity in Sprague-Dawley rat assessed as protection against maximal electroshock-induced seizures at 30 mg/kg, po after 4 hrs; format: functional, organism-based; parameters: dose 30 mg/kg; summary of the method: as §4
Mus musculus [23] = assay: Neurotoxicity in albino mouse assessed as minimal motor impairment at 100 mg/kg, ip after 4 hrs by rotorod test; format: toxicity, organism-based; parameters: dose 100 mg/kg, route intraperitoneal; conditions: in vivo; summary of the method: as §3
Mus musculus [24] = assay: Neurotoxicity in albino mouse assessed as minimal motor impairment at 300 mg/kg, ip after 4 hrs by rotorod test; format: toxicity, organism-based; parameters: dose 300 mg/kg, route intraperitoneal; conditions: in vivo; summary of the method: as §3
Rattus norvegicus [25] = assay: Anticonvulsant activity in Sprague-Dawley rat assessed as protection against maximal electroshock-induced seizures at 30 mg/kg, po after 0.5 hrs; format: functional, organism-based; parameters: dose 30 mg/kg; summary of the method: as §4
Mus musculus [26] = assay: Anticonvulsant activity in albino mouse assessed as protection against maximal electroshock-induced seizures at 100 mg/kg, ip after 4 hrs; format: functional, organism-based; parameters: dose 100 mg/kg; summary of the method: as §2
Rattus norvegicus [27] = assay: Anticonvulsant activity in Sprague-Dawley rat assessed as protection against maximal electroshock-induced seizures at 30 mg/kg, po after 1 hr; format: functional, organism-based; parameters: dose 30 mg/kg; summary of the method: as §4
Rattus norvegicus [28] = assay: Anticonvulsant activity in Sprague-Dawley rat assessed as protection against maximal electroshock-induced seizures at 30 mg/kg, po after 2 hrs; format: functional, organism-based; parameters: dose 30 mg/kg; summary of the method: as §4

| SMILES | Activity (Mus musculus [1]) | Activity (Mus musculus [2]) | Activity (Mus musculus [3]) | Activity (Mus musculus [4]) | Activity (Mus musculus [5]) | Activity (Mus musculus [7]) | Activity (Mus musculus [8]) | Activity (Mus musculus [10]) | Activity (Mus musculus [11]) | Activity (Rattus norvegicus [12]) | Activity (Rattus norvegicus [13]) | Activity (Rattus norvegicus [14]) | Activity (Mus musculus [15]) | Activity (Rattus norvegicus [16]) | Activity (Rattus norvegicus [17]) | Activity (Rattus norvegicus [19]) | Activity (Mus musculus [20]) | Activity (Mus musculus [21]) | Activity (Mus musculus [23]) | Activity (Mus musculus [26]) | also measured |
| --- | --- | --- | --- | --- | --- | --- | --- | --- | --- | --- | --- | --- | --- | --- | --- | --- | --- | --- | --- | --- | --- |
| COc1ccc2c(=O)c3cccc(CNCC(C)O)c3oc2c1 (racemic) | inactive | inactive | Non-toxic | Non-toxic | inactive | inactive | inactive | Toxic | inactive |  |  |  |  |  |  |  |  |  |  |  | Activity (Mus musculus [6]): Active; Activity (Mus musculus [9]): Toxic |
| CC[C@@H](CO)NCc1cccc2c(=O)c3ccc(OC)cc3oc12 | inactive | inactive |  | Non-toxic | inactive | inactive | inactive | Toxic | inactive | Non-toxic | Non-toxic | inactive | Active | Non-toxic | Non-toxic | Non-toxic | inactive | Active |  |  | Activity (Mus musculus [18]): inactive; Activity (Rattus norvegicus [22]): inactive |
| CC[C@H](CO)NCc1cccc2c(=O)c3ccc(OC)cc3oc12 | inactive | inactive | Non-toxic | Non-toxic | inactive | inactive | inactive | Toxic | inactive | Non-toxic | Non-toxic |  | Active | Non-toxic | Non-toxic | Non-toxic | inactive | Active | Non-toxic | inactive | Activity (Mus musculus [24]): Non-toxic; Activity (Mus musculus [18]): inactive; Activity (Mus musculus [9]): Non-toxic; Activity (Rattus norvegicus [25]): inactive |
| COc1ccc2c(=O)c3cccc(CNC(C)CO)c3oc2c1.Cl (racemic) | inactive | inactive | Non-toxic | Non-toxic | inactive |  | inactive | Toxic | inactive | Non-toxic | Non-toxic | inactive |  | Non-toxic | Non-toxic | Non-toxic |  |  | Toxic | inactive | Activity (Rattus norvegicus [27]): inactive; Activity (Rattus norvegicus [28]): inactive |
| COc1ccc2c(=O)c3cccc(CN[C@@H](C)CO)c3oc2c1 | inactive | inactive | Non-toxic | Non-toxic | inactive | inactive | inactive |  | inactive | Non-toxic | Non-toxic | inactive | Active | Non-toxic | Non-toxic | Non-toxic | inactive | inactive | Non-toxic | inactive | Activity (Mus musculus [24]): Non-toxic; Activity (Mus musculus [18]): inactive; Activity (Rattus norvegicus [25]): inactive; Activity (Rattus norvegicus [28]): inactive; Activity (Rattus norvegicus [22]): inactive |
| COc1ccc2c(=O)c3cccc(CNC(C)(C)CO)c3oc2c1 | inactive | inactive | Non-toxic | Non-toxic | inactive | inactive | inactive | Toxic | inactive | Non-toxic | Non-toxic | inactive |  | Non-toxic | Non-toxic | Non-toxic |  |  | Non-toxic | inactive | Activity (Mus musculus [6]): Active; Activity (Mus musculus [9]): Toxic; Activity (Rattus norvegicus [28]): inactive |
| CC(CO)NCc1ccc2oc3ccc(Cl)cc3c(=O)c2c1 (racemic) | inactive | inactive | Non-toxic | Non-toxic | inactive | inactive | inactive | Non-toxic | inactive | Non-toxic | Non-toxic | inactive | Active | Non-toxic | Non-toxic | Non-toxic | inactive | inactive | Non-toxic |  | Activity (Mus musculus [24]): Non-toxic; Activity (Mus musculus [6]): inactive; Activity (Mus musculus [18]): inactive; Activity (Mus musculus [9]): Non-toxic; Activity (Rattus norvegicus [25]): inactive; Activity (Rattus norvegicus [28]): inactive |
| C[C@H](CO)NCc1ccc2oc3ccc(Cl)cc3c(=O)c2c1 | inactive | inactive | Non-toxic | Non-toxic | inactive | inactive | inactive |  | inactive | Non-toxic | Non-toxic |  | Active | Non-toxic | Non-toxic | Non-toxic | inactive | Active | Non-toxic | inactive | Activity (Mus musculus [24]): Non-toxic; Activity (Mus musculus [18]): inactive; Activity (Mus musculus [9]): Non-toxic; Activity (Rattus norvegicus [25]): inactive; Activity (Rattus norvegicus [28]): inactive |
| COc1ccc2c(=O)c3cccc(CN[C@H](C)CO)c3oc2c1 | inactive | inactive | Non-toxic | Non-toxic | inactive | inactive | inactive | Toxic | inactive |  |  | inactive | Active |  | Non-toxic | Non-toxic | inactive | Active | Non-toxic | inactive | Activity (Mus musculus [24]): Toxic; Activity (Mus musculus [6]): inactive; Activity (Rattus norvegicus [27]): inactive; Activity (Rattus norvegicus [22]): inactive |
